Test results published in article PMC3983399 (Journal of Medicinal Chemistry, 2014).

What was measured:
M14 cells = assay: ApoTox-Glo triplex assay; assay type: cell-based; settings: for cytotoxicity response / effect on cell viability (live cell protease): early time point (4 h); for time of caspase activity spike: time points 4, 24, 48, 72 h
Method in brief: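 M14 #5 cells, 1250/well in serum-free DMEM, preincubated 4 h at 37 °C, 5% CO2. Compounds (1:3 serial dilutions) incubated 4, 24, 48 and 72 h alongside ionomycin, terfenadine and panobinostat controls. Viability/cytotoxicity reagent (400 µM GF-AFC, 400 µM bis-AAF-R110 in reagent) 30 min at 37 °C; fluorescence Ex400/Em505 (live-cell protease) and Ex485/Em520 (dead-cell protease). Then Caspase-Glo 3/7, 30 min at room temperature, luminescence.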

HDAC1 = HDAC1 (Homo sapiens, UniProt Q13547); assay: HDAC inhibition, HDAC1; assay type: biochemical; settings: up to 100 μM, data not shown
[1] = tested on: SKMEL-28 melanoma cell line; assay: Hexosaminidase viability assay, SKMEL-28; assay type: cell-based; settings: Homo sapiens, SK-MEL-28, read-out: IC50 SKMEL-28, text
Method in brief: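 Cells in 96-well plates grown overnight, then treated 48 h with compound at 0–50 µM. Wells washed with PBS. Hexosaminidase substrate added for 30 min at 37 °C, followed by developer; absorbance read at 405 nm. Percent viability = (treated absorbance/control absorbance) × 100.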

M14 melanoma cell line = assay: CellTiter-Glo viability assay, M14 cells; assay type: cell-based
Method in brief: (§1)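 Cells plated at 1250/well in serum-free medium (F12 for CHO-K1 and A549, DMEM for M14). Compounds given as 10-point 1:3 dilution series starting at 300 µM before addition, with gefitinib as assay control. Incubated 72 h at 37 °C, 5% CO2. CellTiter-Glo added, 15 min at room temperature, luminescence read. Normalized to media-only (0%) and 1% DMSO-treated cells (100%). Percent inhibition is the mean of three experiments ± SD.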

HDAC2 = HDAC2 (Homo sapiens, UniProt Q92769); assay: HDAC inhibition, HDAC2; assay type: biochemical; settings: up to 100 μM, data not shown
HDAC6 = target: T1, HDAC6 (Homo sapiens, UniProt Q9UBN7); assay: HDAC inhibition, HDAC6; assay type: biochemical; settings: up to 100 μM, data not shown
T1 sequence (Q9UBN7 1-1215): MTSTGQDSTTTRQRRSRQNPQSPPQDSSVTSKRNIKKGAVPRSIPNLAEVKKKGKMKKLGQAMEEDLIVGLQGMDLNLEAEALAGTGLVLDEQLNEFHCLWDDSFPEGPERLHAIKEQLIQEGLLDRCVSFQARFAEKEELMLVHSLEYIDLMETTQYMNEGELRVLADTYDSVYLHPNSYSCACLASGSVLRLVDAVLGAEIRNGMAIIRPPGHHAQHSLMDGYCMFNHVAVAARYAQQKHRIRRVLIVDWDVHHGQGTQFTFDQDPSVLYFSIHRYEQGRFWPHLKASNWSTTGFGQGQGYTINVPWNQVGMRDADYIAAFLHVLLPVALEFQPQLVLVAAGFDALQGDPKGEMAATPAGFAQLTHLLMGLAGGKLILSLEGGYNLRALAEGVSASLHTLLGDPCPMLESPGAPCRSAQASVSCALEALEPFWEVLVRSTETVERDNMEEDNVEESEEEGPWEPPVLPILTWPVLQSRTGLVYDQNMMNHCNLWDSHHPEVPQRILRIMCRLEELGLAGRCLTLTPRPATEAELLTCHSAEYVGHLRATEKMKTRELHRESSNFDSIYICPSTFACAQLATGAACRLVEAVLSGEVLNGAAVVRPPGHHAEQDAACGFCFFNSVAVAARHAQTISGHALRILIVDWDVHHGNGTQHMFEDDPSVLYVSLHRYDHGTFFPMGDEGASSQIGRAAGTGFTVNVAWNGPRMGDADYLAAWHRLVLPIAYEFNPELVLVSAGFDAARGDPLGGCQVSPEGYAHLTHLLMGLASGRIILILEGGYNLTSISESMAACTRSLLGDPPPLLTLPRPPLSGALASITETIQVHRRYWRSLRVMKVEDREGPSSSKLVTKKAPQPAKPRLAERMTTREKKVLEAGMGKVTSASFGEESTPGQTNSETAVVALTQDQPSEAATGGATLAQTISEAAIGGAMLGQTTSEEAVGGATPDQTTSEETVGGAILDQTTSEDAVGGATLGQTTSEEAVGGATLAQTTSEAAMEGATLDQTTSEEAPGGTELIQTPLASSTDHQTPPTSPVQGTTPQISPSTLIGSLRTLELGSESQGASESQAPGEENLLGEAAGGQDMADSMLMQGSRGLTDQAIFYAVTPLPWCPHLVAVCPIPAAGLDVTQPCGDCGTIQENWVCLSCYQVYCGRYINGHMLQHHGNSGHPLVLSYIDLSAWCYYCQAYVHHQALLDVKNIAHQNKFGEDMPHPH

[2] = tested on: melanoma cells with mutated Q61LNRAS and wild-type BRAF (M202 and M207); settings: up to 10 μM; cited from earlier work
[3] = tested on: A549 nonsmall cell lung cancer cell line; assay: CellTiter-Glo viability assay, A549 cells; assay type: cell-based; settings: Homo sapiens, A549, read-out: Inhibition % @ 100 μM A549
Method in brief: as §1

Chain of HDAC2 (Q92769 whole entry): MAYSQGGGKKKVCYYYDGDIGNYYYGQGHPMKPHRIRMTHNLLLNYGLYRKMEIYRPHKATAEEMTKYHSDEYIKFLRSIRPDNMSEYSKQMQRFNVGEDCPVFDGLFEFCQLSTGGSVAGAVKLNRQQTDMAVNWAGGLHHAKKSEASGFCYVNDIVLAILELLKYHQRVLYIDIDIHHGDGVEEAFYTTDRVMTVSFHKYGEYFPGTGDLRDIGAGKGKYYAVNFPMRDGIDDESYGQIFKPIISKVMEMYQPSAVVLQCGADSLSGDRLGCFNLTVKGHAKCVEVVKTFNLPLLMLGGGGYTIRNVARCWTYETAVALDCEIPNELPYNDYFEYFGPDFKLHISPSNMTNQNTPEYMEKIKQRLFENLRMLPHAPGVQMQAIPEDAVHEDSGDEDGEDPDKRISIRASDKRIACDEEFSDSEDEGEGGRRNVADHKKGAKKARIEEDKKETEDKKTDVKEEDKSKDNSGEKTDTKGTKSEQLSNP
Chain of HDAC1 (Q13547 whole entry, species assumed): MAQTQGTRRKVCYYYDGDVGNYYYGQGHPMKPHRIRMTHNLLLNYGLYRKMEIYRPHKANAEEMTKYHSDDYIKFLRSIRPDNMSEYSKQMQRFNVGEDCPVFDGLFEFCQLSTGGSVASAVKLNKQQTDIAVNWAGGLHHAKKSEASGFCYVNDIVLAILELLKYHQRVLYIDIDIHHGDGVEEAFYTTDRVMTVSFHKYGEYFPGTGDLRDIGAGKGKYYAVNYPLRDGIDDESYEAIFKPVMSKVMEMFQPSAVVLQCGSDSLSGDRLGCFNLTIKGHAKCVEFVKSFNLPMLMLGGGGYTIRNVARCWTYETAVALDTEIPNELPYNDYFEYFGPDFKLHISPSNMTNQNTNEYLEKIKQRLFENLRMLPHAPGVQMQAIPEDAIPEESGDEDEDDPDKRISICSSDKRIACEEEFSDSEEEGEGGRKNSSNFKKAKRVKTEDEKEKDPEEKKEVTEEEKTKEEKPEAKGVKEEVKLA

C[C@H](CCC(=O)O)C[C@H](C)C[C@H](C)C(=O)/C=C(\O)[C@H](C)C[C@H](C)C/C=C/[C@@H](C)[C@@H](O)[C@@H](C)[C@@H](O)C[C@@H]1CC[C@@](C)([C@H]2CC[C@@](C)([C@@H](C)O)O2)O1 [ionomycin]
cytotoxicity response (M14 cells): strong cytotoxicity response | effect on cell viability (live cell protease) (M14 cells): dose-dependent loss of viability | time of caspase activity spike (M14 cells): did not induce a spike in caspase activity

O=C1NC[C@H](Cc2ccccc2)N(C[C@@H]2CCCN2C[C@H](Cc2ccccc2)N2C[C@H](Cc3ccc(O)cc3)N(CCC34CC5CC(CC(C5)C3)C4)C(=O)C2=O)C1=O [Compound 2155-18]
HDAC1 inhibition (HDAC1): lack of HDAC inhibition | IC50 [1]: 890 ± 70 nM | IC50 (M14 melanoma cell line; Homo sapiens, M14, read-out: IC50 M14, Table 3, mean of three ± SD): 890 ± 70 nM | HDAC2 inhibition (HDAC2): lack of HDAC inhibition | HDAC6 inhibition (HDAC6): lack of HDAC inhibition

Cc1[nH]c2ccccc2c1CCNCc1ccc(/C=C/C(=O)NO)cc1 [panobinostat]
cytotoxicity response (M14 cells): no effect | effect on cell viability (live cell protease) (M14 cells): no effect | time of caspase activity spike (M14 cells): 24 to 48 h

CCCS(=O)(=O)Nc1ccc(F)c(C(=O)c2c[nH]c3ncc(-c4ccc(Cl)cc4)cc23)c1F [vemurafenib]
activity against M202 and M207 melanoma cells [2]: inactive

CCC[C@H]1CNC(=O)C(=O)N1C[C@@H]1CCCN1C[C@@H](CC1CCCCC1)N1C[C@H](Cc2ccc(O)cc2)N(CCc2ccccc2)C(=O)C1=O [Compound 2155-17]
selectivity for M14 over A549 cells (M14 melanoma cell line; ratio of IC50): approximately 5 fold | selectivity for M14 over CHO-K1 cells (M14 melanoma cell line; ratio of IC50): more than 10 fold

O=C1NC[C@H](Cc2ccccc2)N(C[C@@H]2CCCN2C[C@@H](CC2CCCCC2)N2C[C@H](Cc3ccc(O)cc3)N(CCc3ccccc3)C(=O)C2=O)C1=O [Compound 2155-14]
HDAC1 inhibition (HDAC1): lack of HDAC inhibition | cytotoxicity response (M14 cells): no markers for apoptosis and cytotoxicity | effect on cell viability (live cell protease) (M14 cells): no effect on cell viability | time of caspase activity spike (M14 cells): 24 h | inhibition of M14 cell viability at highest tested concentration (M14 melanoma cell line; 100 μM): not able to inhibit M14 cell viability fully | HDAC2 inhibition (HDAC2): lack of HDAC inhibition | HDAC6 inhibition (HDAC6): lack of HDAC inhibition

CC(C)(C)c1ccc(C(O)CCCN2CCC(C(O)(c3ccccc3)c3ccccc3)CC2)cc1 (centres unmarked) [terfenadine]
cytotoxicity response (M14 cells): cytotoxicity spike | effect on cell viability (live cell protease) (M14 cells): early loss of cell viability | time of caspase activity spike (M14 cells): 4 to 24 h

CCC[C@@H]1CNC(=O)C(=O)N1C[C@@H]1CCCN1C[C@H](Cc1ccc(O)cc1)N1C[C@@H](Cc2ccc(O)cc2)N(CC(CC)c2ccccc2)C(=O)C1=O (some centres unmarked) [Compound 2]
inhibition at 100 µM (M14 melanoma cell line; Homo sapiens, M14, read-out: Inhibition % @ 100 μM M14): 14 ± 3% | inhibition at 100 µM [3]: 0%
